Each block holds one compound with its values, some of them ahead of it.
How the values were obtained:
Assay type in all cases: biochemical
[1] = biological target: T1, hGST M1-1 (Homo sapiens, UniProt P09488); assay: 1,536-well luminescence GST inhibition assay, hGST M1-1; details: for IC50: 5 nM hGST M1-1, 10 μM PBI 3773, 40 min
T1 sequence (P09488 2-218 limits assumed): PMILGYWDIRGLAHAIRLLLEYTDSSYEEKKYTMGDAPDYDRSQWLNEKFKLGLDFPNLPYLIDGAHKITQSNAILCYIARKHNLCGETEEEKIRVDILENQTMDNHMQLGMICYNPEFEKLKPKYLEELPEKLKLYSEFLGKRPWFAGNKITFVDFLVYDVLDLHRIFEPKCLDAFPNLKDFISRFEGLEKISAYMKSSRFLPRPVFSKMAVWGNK
Procedure, shortened: (§1)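 GST at 5 nM (hGST P1-1 125 nM) with GSH in 50 mM HEPES pH 7.5, 0.01% Tween-20. Pin-added test compound (1:2 16-point or 1:3 8-point series), 10 or 15 min RT. Substrate: PBI 1155 20 μM (S. japonicum), PBI 3773 10 μM (A1-1, M1-1, A4-4), PBI 1158 100 μM (P1-1). Reaction 40 min (P1-1 60 min) RT, then luciferase detection reagent and luminescence read. Percent inhibition from median catalyzed and no-enzyme controls; duplicate wells; curve-fitted IC50.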

[2] = system: GSTs (hGST A1-1, mGST A4-4, hGST M1-1, hGST P1-1, S. japonicum GST); assay: 1,536-well luminescence GST inhibition assay, all GSTs tested
Procedure, shortened: as §1

[3] = biological target: S. japonicum GST (Schistosoma japonicum, UniProt P08515); assay: 1,536-well luminescence GST inhibition assay, S. japonicum GST
Sequence of S. japonicum GST (P08515 whole entry): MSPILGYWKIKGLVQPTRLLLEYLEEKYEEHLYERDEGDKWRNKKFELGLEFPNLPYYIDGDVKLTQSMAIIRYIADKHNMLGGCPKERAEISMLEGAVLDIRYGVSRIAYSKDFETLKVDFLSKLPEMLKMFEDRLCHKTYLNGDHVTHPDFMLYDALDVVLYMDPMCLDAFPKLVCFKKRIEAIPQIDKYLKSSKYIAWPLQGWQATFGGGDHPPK
Procedure, shortened: as §1

[4] = biological target: hGST P1-1 (Homo sapiens, UniProt P09211); assay: 1,536-well luminescence GST inhibition assay, hGST P1-1
Sequence of hGST P1-1 (P09211 2-210 limits assumed): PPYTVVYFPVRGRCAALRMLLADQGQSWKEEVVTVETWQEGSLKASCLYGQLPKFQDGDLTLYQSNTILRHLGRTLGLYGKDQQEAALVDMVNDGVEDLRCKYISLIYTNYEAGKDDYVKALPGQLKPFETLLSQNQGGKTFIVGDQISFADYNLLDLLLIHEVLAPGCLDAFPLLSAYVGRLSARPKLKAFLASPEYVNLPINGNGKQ
Procedure, shortened: as §1

IC50 [1]: 191 nM | fold difference in IC50 (NBD-GS vs Bis-(NB-GS)) ([1]; hGST M1-1): ~ 130 fold
Structure (SMILES): NC(CCC(=O)NC(CSc1ccc(C(=O)OCCOCCOCCOCCOC(=O)c2ccc(SCC(NC(=O)CCC(N)C(=O)O)C(=O)NCC(=O)O)c([N+](=O)[O-])c2)cc1[N+](=O)[O-])C(=O)NCC(=O)O)C(=O)O (stereo not shown) [Bis-(NB-GS)]

Structure (SMILES): O=[N+]([O-])c1ccc(Cl)c([N+](=O)[O-])c1 [CDNB, 1-chloro-2,4-dinitrobenzene]
inhibition (in words) ([2]; top concentrations tested near 100 μM): partial inhibition only at the top concentrations tested

Structure (SMILES): O=[N+]([O-])c1ccc(SCCCCCCCCO)c2nonc12 [NBD-8-OH]
inhibitory activity (in words) ([2]; against the GSTs tested): single-digit micromolar or better

IC50 [1]: 24400 nM
Structure (SMILES): NC(CCC(=O)NC(CSc1ccc([N+](=O)[O-])c2nonc12)C(=O)NCC(=O)O)C(=O)O (stereo not shown) [NBD-GS]

Structure (SMILES): Nc1c(S(=O)(=O)O)cc(Nc2ccc(Nc3nc(Cl)nc(Nc4cccc(S(=O)(=O)O)c4)n3)c(S(=O)(=O)O)c2)c2c1C(=O)c1ccccc1C2=O [Reactive Blue 2]
onset of luminescence decrease relative to IC50 ([1]; hGST M1-1): 8 fold | IC50 [3]: 63 nM | onset of luminescence quenching relative to IC50 ([3]; S. japonicum GST): several hundred times greater | onset of luminescence quenching relative to IC50 ([4]; hGST P1-1): approximately 60 fold

Structure (SMILES): O=C1OC(c2ccc(O)c(S(=O)(=O)O)c2)(c2ccc(O)c(S(=O)(=O)O)c2)c2c(Br)c(Br)c(Br)c(Br)c21 [bromosulfalein]
inhibition (in words) ([4]; 125 nM hGST P1-1, 100 μM PBI 1158, 60 min): lack of inhibition
